From ChEMBL document CHEMBL2163262 (J Med Chem, 2012)
Several values for one entry are separate records, joined by “and”; a condition that tells them apart may be missing. Identical values can stand only once.

How the values were obtained:
[1] = target: Neuropeptide FF receptor 2 (Homo sapiens, UniProt Q9Y5X5, Y417A); assay: Agonist activity at human NPFF2 receptor F/Y7.35A mutant assessed as [3H]inositol phosphate accumulation after 2 hrs by liquid scintillation counting; format: functional
How it was run: (§1)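 IP accumulation in COS-7 cells transiently cotransfected with human NPFFR (Ala point mutant or wt) plus chimeric G protein. Cells seeded at 60,000/well and grown to subconfluency. Compounds were dissolved in DMSO and diluted in DMEM with 10 mM LiCl (1% v/v DMSO final). Stimulation lasted 2 h.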

[2] = target: T1, Neuropeptide FF receptor 2 (Homo sapiens, UniProt Q9Y5X5); assay: Agonist activity at human NPFF2 receptor expressed in COS1 cells assessed as [3H]inositol phosphate accumulation after 2 hrs by liquid scintillation counting; format: functional, cell-based, COS-1
[3] = target: T2, Neuropeptide FF receptor 1 (Homo sapiens, UniProt Q9GZQ6); assay: Agonist activity at human NPFF1 receptor expressed in […] assessed as [3H]inositol phosphate accumulation after 2 hrs by liquid scintillation counting; format: functional, cell-based, COS-1; how it was run: as §1
[4] = target: Neuropeptide FF receptor 1 (Homo sapiens, UniProt Q9GZQ6, F311A); assay: Agonist activity at human NPFF1 receptor F/Y7.35A mutant assessed as [3H]inositol phosphate accumulation after 2 hrs by liquid scintillation counting; format: functional; how it was run: as §1
[5] = target: T2, Neuropeptide FF receptor 1; assay: Competitive antagonist activity at human NPFF1 receptor expressed in COS1 cells assessed as inhibition of NPVF-induced [3H]inositol phosphate accumulation after 2 hrs by liquid scintillation counting; format: functional, cell-based, COS-1; conditions: read-out: pA2 (converted)
[6] = target: T2, Neuropeptide FF receptor 1; assay: Agonist activity at human NPFF1 receptor expressed in COS1 cells assessed as [3H]inositol phosphate accumulation up to 10 uM after 2 hrs by liquid scintillation counting; format: functional, cell-based; conditions: cos-1
[7] = target: T1, Neuropeptide FF receptor 2; assay: Agonist activity at human NPFF2 receptor expressed in COS1 cells assessed as [3H]inositol phosphate accumulation at 10 uM after 2 hrs by liquid scintillation counting relative to NPFF; format: functional, cell-based; conditions: COS-1
[8] = system: Neuropeptide FF receptor 2 (Homo sapiens), Q9Y5X5 [Y417A]; assay: Partial agonist activity at human NPFF2 receptor F/Y7.35A mutant assessed as [3H]inositol phosphate accumulation at 10 uM after 2 hrs by liquid scintillation counting relative to NPFF; format: functional
[9] = system: Neuropeptide FF receptor 1 (Homo sapiens), Q9GZQ6 [E205A]; assay: Agonist activity at human NPFF1 receptor E5.27A mutant assessed as [3H]inositol phosphate accumulation at 10 uM after 2 hrs by liquid scintillation counting relative to NPVF; format: functional; how it was run: as §1
[10] = target: T2, Neuropeptide FF receptor 1; assay: Partial agonist activity at human NPFF1 receptor expressed in COS1 cells assessed as [3H]inositol phosphate accumulation at 10 uM after 2 hrs by liquid scintillation counting relative to NPVF; format: functional, cell-based; conditions: COS-1
[11] = target: Neuropeptide FF receptor 1 (Homo sapiens, UniProt Q9GZQ6, Y216A); assay: Agonist activity at human NPFF1 receptor Y5.38A mutant assessed as [3H]inositol phosphate accumulation after 2 hrs by liquid scintillation counting; format: functional; how it was run: as §1
[12] = target: Neuropeptide FF receptor 2 (Homo sapiens, UniProt Q9Y5X5, D400A); assay: Agonist activity at human NPFF2 receptor D6.59A mutant assessed as [3H]inositol phosphate accumulation after 2 hrs by liquid scintillation counting; format: functional; how it was run: as §1
[13] = system: Neuropeptide FF receptor 2 (Homo sapiens), Q9Y5X5 [Y415A]; assay: Agonist activity at human NPFF2 receptor Y7.33A mutant assessed as [3H]inositol phosphate accumulation at 31.6 uM after 2 hrs by liquid scintillation counting relative to NPFF; format: functional; how it was run: as §1
[14] = target: Neuropeptide FF receptor 1 (Homo sapiens, UniProt Q9GZQ6, Y309A); assay: Agonist activity at human NPFF1 receptor Y7.33A mutant assessed as [3H]inositol phosphate accumulation after 2 hrs by liquid scintillation counting; format: functional; how it was run: as §1
[15] = target: Neuropeptide FF receptor 2 (Homo sapiens, UniProt Q9Y5X5, Y321A); assay: Agonist activity at human NPFF2 receptor Y5.38A mutant assessed as [3H]inositol phosphate accumulation after 2 hrs by liquid scintillation counting; format: functional; how it was run: as §1
[16] = system: Neuropeptide FF receptor 2 (Homo sapiens), Q9Y5X5 [E310A]; assay: Agonist activity at human NPFF2 receptor E5.27A mutant assessed as [3H]inositol phosphate accumulation at 31.6 uM after 2 hrs by liquid scintillation counting relative to NPFF; format: functional; how it was run: as §1
[17] = target: Neuropeptide FF receptor 1 (Homo sapiens, UniProt Q9GZQ6, D294A); assay: Agonist activity at human NPFF1 receptor D6.59A mutant assessed as [3H]inositol phosphate accumulation after 2 hrs by liquid scintillation counting; format: functional; how it was run: as §1
[18] = system: Neuropeptide FF receptor 1 (Homo sapiens), Q9GZQ6 [F311A]; assay: Agonist activity at human NPFF1 receptor F/Y7.35A mutant assessed as [3H]inositol phosphate accumulation at 31.6 uM after 2 hrs by liquid scintillation counting relative to NPVF; format: functional; how it was run: as §1
[19] = target: Neuropeptide FF receptor 2 (Homo sapiens, UniProt Q9Y5X5, Y415A); assay: Agonist activity at human NPFF2 receptor Y7.33A mutant assessed as [3H]inositol phosphate accumulation after 2 hrs by liquid scintillation counting; format: functional; how it was run: as §1
[20] = system: Neuropeptide FF receptor 1 (Homo sapiens), Q9GZQ6 [Y309A]; assay: Agonist activity at human NPFF1 receptor Y7.33A mutant assessed as [3H]inositol phosphate accumulation at 10 uM after 2 hrs by liquid scintillation counting relative to NPVF; format: functional; how it was run: as §1
[21] = target: Neuropeptide FF receptor 1 (Homo sapiens, UniProt Q9GZQ6, E205A); assay: Agonist activity at human NPFF1 receptor E5.27A mutant assessed as [3H]inositol phosphate accumulation after 2 hrs by liquid scintillation counting; format: functional; how it was run: as §1
[22] = system: Neuropeptide FF receptor 1 (Homo sapiens), Q9GZQ6 [E205A]; assay: Agonist activity at human NPFF1 receptor E5.27A mutant assessed as [3H]inositol phosphate accumulation at 31.6 uM after 2 hrs by liquid scintillation counting relative to NPVF; format: functional; how it was run: as §1
[23] = system: Neuropeptide FF receptor 2 (Homo sapiens), Q9Y5X5 [Y417A]; assay: Agonist activity at human NPFF2 receptor F/Y7.35A mutant assessed as [3H]inositol phosphate accumulation at 10 uM after 2 hrs by liquid scintillation counting relative to NPFF; format: functional; how it was run: as §1
[24] = system: Neuropeptide FF receptor 1 (Homo sapiens), Q9GZQ6 [D294A]; assay: Agonist activity at human NPFF1 receptor D6.59A mutant assessed as [3H]inositol phosphate accumulation at 31.6 uM after 2 hrs by liquid scintillation counting relative to NPVF; format: functional; how it was run: as §1
[25] = system: Neuropeptide FF receptor 1 (Homo sapiens), Q9GZQ6 [Y216A]; assay: Agonist activity at human NPFF1 receptor Y5.38A mutant assessed as [3H]inositol phosphate accumulation at 31.6 uM after 2 hrs by liquid scintillation counting relative to NPVF; format: functional; how it was run: as §1
[26] = target: Neuropeptide FF receptor 2 (Homo sapiens, UniProt Q9Y5X5, E310A); assay: Agonist activity at human NPFF2 receptor E5.27A mutant assessed as [3H]inositol phosphate accumulation after 2 hrs by liquid scintillation counting; format: functional; how it was run: as §1
[27] = system: Neuropeptide FF receptor 2 (Homo sapiens), Q9Y5X5 [D400A]; assay: Agonist activity at human NPFF2 receptor D6.59A mutant assessed as [3H]inositol phosphate accumulation at 31.6 uM after 2 hrs by liquid scintillation counting relative to NPFF; format: functional; how it was run: as §1
[28] = target: T2, Neuropeptide FF receptor 1; assay: Agonist activity at human NPFF1 receptor expressed in COS1 cells assessed as [3H]inositol phosphate accumulation at 10 uM after 2 hrs by liquid scintillation counting relative to NPVF; format: functional, cell-based; conditions: COS-1
[29] = system: Neuropeptide FF receptor 2 (Homo sapiens), Q9Y5X5 [Y321A]; assay: Agonist activity at human NPFF2 receptor Y5.38A mutant assessed as [3H]inositol phosphate accumulation at 31.6 uM after 2 hrs by liquid scintillation counting relative to NPFF; format: functional; how it was run: as §1
[30] = system: Neuropeptide FF receptor 2 (Homo sapiens), Q9Y5X5 [D400A]; assay: Agonist activity at human NPFF2 receptor D6.59A mutant assessed as [3H]inositol phosphate accumulation at 31.6 uM after 2 hrs by liquid scintillation counting relative to NPFF
[31] = system: Neuropeptide FF receptor 2 (Homo sapiens), Q9Y5X5 [Y415A]; assay: Agonist activity at human NPFF2 receptor Y7.33A mutant assessed as [3H]inositol phosphate accumulation at 10 uM after 2 hrs by liquid scintillation counting relative to NPFF; format: functional
[32] = system: Neuropeptide FF receptor 2 (Homo sapiens), Q9Y5X5 [Y321A]; assay: Agonist activity at human NPFF2 receptor Y5.38A mutant assessed as [3H]inositol phosphate accumulation at 10 uM after 2 hrs by liquid scintillation counting relative to NPFF; format: functional; how it was run: as §1
[33] = target: T2, Neuropeptide FF receptor 1; assay: Ratio of EC50 for human NPFF1 receptor F/Y7.35A mutant to EC50 for human wild type NPFF1 receptor
[34] = system: Neuropeptide FF receptor 1 (Homo sapiens), Q9GZQ6 [F311A]; assay: Agonist activity at human NPFF1 receptor F/Y7.35A mutant assessed as [3H]inositol phosphate accumulation at 10 uM after 2 hrs by liquid scintillation counting relative to NPVF; format: functional

T1 sequence (Q9Y5X5 whole entry): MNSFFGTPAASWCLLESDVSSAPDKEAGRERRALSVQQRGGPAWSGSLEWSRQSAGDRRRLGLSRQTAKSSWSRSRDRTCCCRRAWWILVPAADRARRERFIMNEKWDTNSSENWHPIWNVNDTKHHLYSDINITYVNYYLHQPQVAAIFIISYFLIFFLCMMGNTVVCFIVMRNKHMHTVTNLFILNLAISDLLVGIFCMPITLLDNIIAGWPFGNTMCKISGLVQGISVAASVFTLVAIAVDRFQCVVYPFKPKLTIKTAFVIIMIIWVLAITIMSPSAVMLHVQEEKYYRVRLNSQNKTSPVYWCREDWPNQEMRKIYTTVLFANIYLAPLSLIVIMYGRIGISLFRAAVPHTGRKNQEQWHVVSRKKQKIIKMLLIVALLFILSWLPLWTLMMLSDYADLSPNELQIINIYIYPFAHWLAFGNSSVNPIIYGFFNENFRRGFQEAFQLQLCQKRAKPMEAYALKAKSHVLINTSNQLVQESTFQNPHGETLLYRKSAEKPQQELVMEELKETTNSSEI
T2 sequence (Q9GZQ6 whole entry): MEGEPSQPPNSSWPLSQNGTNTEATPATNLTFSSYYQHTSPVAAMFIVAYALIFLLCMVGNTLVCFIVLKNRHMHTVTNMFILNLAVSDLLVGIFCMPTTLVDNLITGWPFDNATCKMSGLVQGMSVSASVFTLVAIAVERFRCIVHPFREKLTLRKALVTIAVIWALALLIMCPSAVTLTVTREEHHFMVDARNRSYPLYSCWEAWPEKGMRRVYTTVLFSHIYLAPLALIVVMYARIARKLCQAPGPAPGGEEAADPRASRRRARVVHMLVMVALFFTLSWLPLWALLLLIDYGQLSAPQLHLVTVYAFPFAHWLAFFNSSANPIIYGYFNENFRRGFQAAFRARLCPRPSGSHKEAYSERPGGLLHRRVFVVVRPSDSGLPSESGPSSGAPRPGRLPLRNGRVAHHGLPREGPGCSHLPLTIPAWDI
Chain of Neuropeptide FF receptor 2 (Homo sapiens), Q9Y5X5 [Y321A] (Q9Y5X5 whole entry Y321A): as the sequence (Q9Y5X5 whole entry) above, with Y321A counted along it
Chain of Neuropeptide FF receptor 2 (Homo sapiens, UniProt Q9Y5X5, Y417A) (Q9Y5X5 whole entry Y417A): as the sequence (Q9Y5X5 whole entry) above, with Y417A counted along it
Chain of Neuropeptide FF receptor 2 (Homo sapiens), Q9Y5X5 [Y417A] (Q9Y5X5 whole entry Y417A): as the sequence (Q9Y5X5 whole entry) above, with Y417A counted along it
Chain of Neuropeptide FF receptor 1 (Homo sapiens), Q9GZQ6 [F311A] (Q9GZQ6 whole entry F311A): as the sequence (Q9GZQ6 whole entry) above, with F311A counted along it
Chain of Neuropeptide FF receptor 1 (Homo sapiens, UniProt Q9GZQ6, F311A) (Q9GZQ6 whole entry F311A): as the sequence (Q9GZQ6 whole entry) above, with F311A counted along it
Chain of Neuropeptide FF receptor 2 (Homo sapiens, UniProt Q9Y5X5, E310A) (Q9Y5X5 whole entry E310A): as the sequence (Q9Y5X5 whole entry) above, with E310A counted along it
Chain of Neuropeptide FF receptor 2 (Homo sapiens), Q9Y5X5 [E310A] (Q9Y5X5 whole entry E310A): as the sequence (Q9Y5X5 whole entry) above, with E310A counted along it
Chain of Neuropeptide FF receptor 2 (Homo sapiens), Q9Y5X5 [Y415A] (Q9Y5X5 whole entry Y415A): as the sequence (Q9Y5X5 whole entry) above, with Y415A counted along it
Chain of Neuropeptide FF receptor 2 (Homo sapiens, UniProt Q9Y5X5, Y415A) (Q9Y5X5 whole entry Y415A): as the sequence (Q9Y5X5 whole entry) above, with Y415A counted along it
Chain of Neuropeptide FF receptor 2 (Homo sapiens, UniProt Q9Y5X5, Y321A) (Q9Y5X5 whole entry Y321A): as the sequence (Q9Y5X5 whole entry) above, with Y321A counted along it
Chain of Neuropeptide FF receptor 1 (Homo sapiens), Q9GZQ6 [E205A] (Q9GZQ6 whole entry E205A): as the sequence (Q9GZQ6 whole entry) above, with E205A counted along it
Chain of Neuropeptide FF receptor 2 (Homo sapiens), Q9Y5X5 [D400A] (Q9Y5X5 whole entry D400A): as the sequence (Q9Y5X5 whole entry) above, with D400A counted along it
Chain of Neuropeptide FF receptor 2 (Homo sapiens, UniProt Q9Y5X5, D400A) (Q9Y5X5 whole entry D400A): as the sequence (Q9Y5X5 whole entry) above, with D400A counted along it
Chain of Neuropeptide FF receptor 1 (Homo sapiens), Q9GZQ6 [D294A] (Q9GZQ6 whole entry D294A): as the sequence (Q9GZQ6 whole entry) above, with D294A counted along it
Chain of Neuropeptide FF receptor 1 (Homo sapiens, UniProt Q9GZQ6, D294A) (Q9GZQ6 whole entry D294A): as the sequence (Q9GZQ6 whole entry) above, with D294A counted along it
Chain of Neuropeptide FF receptor 1 (Homo sapiens, UniProt Q9GZQ6, Y309A) (Q9GZQ6 whole entry Y309A): as the sequence (Q9GZQ6 whole entry) above, with Y309A counted along it
Chain of Neuropeptide FF receptor 1 (Homo sapiens), Q9GZQ6 [Y309A] (Q9GZQ6 whole entry Y309A): as the sequence (Q9GZQ6 whole entry) above, with Y309A counted along it
Chain of Neuropeptide FF receptor 1 (Homo sapiens), Q9GZQ6 [Y216A] (Q9GZQ6 whole entry Y216A): as the sequence (Q9GZQ6 whole entry) above, with Y216A counted along it
Chain of Neuropeptide FF receptor 1 (Homo sapiens, UniProt Q9GZQ6, Y216A) (Q9GZQ6 whole entry Y216A): as the sequence (Q9GZQ6 whole entry) above, with Y216A counted along it
Chain of Neuropeptide FF receptor 1 (Homo sapiens, UniProt Q9GZQ6, E205A) (Q9GZQ6 whole entry E205A): as the sequence (Q9GZQ6 whole entry) above, with E205A counted along it

Compound: NC(=O)[C@H](Cc1ccccc1)NC(=O)[C@H](CCCN=C(N)N)NC(=O)C12CC3CC(CC(C3)C1)C2
- EC50 [1]: 472 nM
- EC50 [2]: 379 nM
- EC50 [3]: 71 nM
- EC50 [4]: 462 nM

Compound: N=C(N)NCCC[C@@H](NC(=O)C(c1ccccc1)c1ccccc1)C(=O)NCc1ccc(O)cc1
- EC50 [1]: 113 nM
- Kb [5]: 20.9 nM
- EC50 [2]: 233 nM

Compound: NC(N)=NCCC[C@@H](NC(=O)C(c1ccccc1)c1ccccc1)C(=O)NCc1ccc(O)cc1
- EC50 [6]: Not Active
- Emax [7]: 57%
- Emax [8]: 51%

Compound: CC(C)C[C@H](NC(=O)[C@H](CC(N)=O)NC(=O)[C@@H]1CCCN1C(=O)[C@@H](N)C(C)C)C(=O)N1CCC[C@H]1C(=O)N[C@@H](CCC(N)=O)C(=O)N[C@@H](CCCNC(=N)N)C(=O)N[C@@H](Cc1ccccc1)C(N)=O
- Emax [9]: 66%

Compound: N=C(N)N/N=C/c1ccc(Br)c(Br)c1
- Emax [10]: 22%
- EC50 [2]: 2190 nM
- EC50 [3]: 527 nM

Compound: N=C(N)N/N=C/c1ccc(Cl)c(C(F)(F)F)c1
- EC50 [3]: 2370 nM

Compound: N=C(N)N/N=C/c1ccc(-c2ccc(Br)cc2C(F)(F)F)o1
- EC50 [11]: > 10000 nM
- EC50 [12]: > 10000 nM
- Emax [13]: 78%
- EC50 [14]: 4610 nM
- EC50 [15]: > 10000 nM
- EC50 [1]: 1260 nM
- Emax [16]: 24%
- EC50 [17]: > 10000 nM
- Emax [7]: 118%
- Emax [18]: 88%
- EC50 [2]: 1660 nM
- EC50 [19]: > 10000 nM
- Emax [20]: 111%
- EC50 [3]: 5620 nM
- EC50 [21]: > 10000 nM
- EC50 [4]: > 10000 nM
- Emax [22]: 21%
- Emax [23]: 100%
- Emax [24]: 85%
- Emax [25]: 37%
- EC50 [26]: > 10000 nM
- Emax [27]: 77%
- Emax [28]: 110%
- Emax [29]: 65%

Compound: N=C(N)N/N=C/C12CC3CC(CC(C3)C1)C2
- Emax [30]: 140%
- EC50 [12]: 8860 nM
- EC50 [6]: Not Active
- EC50 [15]: 2450 nM
- EC50 [1]: 301 nM
- Emax [31]: 83%
- Kb [5]: 41.7 nM
- Emax [16]: 59%
- Emax [7]: 132%
- EC50 [2]: 298 nM
- EC50 [19]: 8330 nM
- Emax [32]: 83% and 69%
- Emax [23]: 107%
- EC50 [26]: > 10000 nM

Compound: N=C(N)NCCC[C@H](NC(=O)C12CC3CC(CC(C3)C1)C2)C(=O)N[C@@H](Cc1ccccc1)C(N)=O
- Ratio EC50 [33]: 271
- Emax [7]: 75%
- Emax [34]: 89%
- Emax [23]: 75%
- Emax [28]: 93%
